Shown are actives, neighbours in structure and some others; about 2% of the full set was active somewhere.
HIF act: HIF pathway transcriptional activation; activation, % at 7.5 µM (by protocol); 300,000 tested, 0.32% active; U2OS HRE-luciferase reporter, luminescence; normalized: DMSO 0%, desferrioxamine 100%; AID 1910;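 active = mean activation of at least 10% of the iron chelator positive control signal, with at least half of replicates also reaching 10%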
NR2E3 ag-1: agonists of human nuclear receptor NR2E3; inhibition of corepressor binding, % at 4.78 µM; 320,000 tested, 0.12% active; AID 2300; GST-NR2E3/biotin-RetCOR TR-FRET, 1536-well;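 active = percent inhibition above the cutoff of mean plus 3 SD of all tested compounds, set per screening campaign, cut at about 20% in these data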
Target sequence (Q9Y5X4 whole entry, looked up): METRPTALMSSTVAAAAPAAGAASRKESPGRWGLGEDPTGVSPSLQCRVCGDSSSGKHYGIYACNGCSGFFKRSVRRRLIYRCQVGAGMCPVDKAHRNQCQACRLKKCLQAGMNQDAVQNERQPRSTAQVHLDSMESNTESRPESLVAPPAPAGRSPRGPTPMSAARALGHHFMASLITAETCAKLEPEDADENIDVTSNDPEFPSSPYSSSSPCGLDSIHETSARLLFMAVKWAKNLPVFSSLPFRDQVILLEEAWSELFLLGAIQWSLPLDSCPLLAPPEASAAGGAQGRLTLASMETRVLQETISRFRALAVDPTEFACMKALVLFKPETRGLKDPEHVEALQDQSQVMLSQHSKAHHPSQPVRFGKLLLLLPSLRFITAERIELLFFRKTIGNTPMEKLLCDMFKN
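Material – GST-tagged NR2E3 plus biotinylated RetCOR corepressor · Quantity – NR2E3 fusion 1.35 nM · Times – 5 h incubation at 4 °C · Medium – pH 7.5 Tris-based buffer · Technique – TR-FRET, Eu(K)-anti-GST donor, streptavidin-D2 acceptor, ex 340, em 617/671 nm · Benchmarks – high control biotin, low control 0.6% DMSO · Format – 1536-well plates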
NR2E3 ag-2: human photoreceptor-specific nuclear receptor agonism; Q9Y5X4; CHO-S Gal4-NCOR/VP16-NR2E3 two-hybrid, luciferase; inhibition of corepressor binding, % at 3.98 µM; 360,000 tested, 0.35% active; AID 602229;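 active = inhibition above the mean of all tested compounds plus 3 SD, cut at about 70% in these data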;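 note: higher means lower luciferase signal from less NR2E3 corepressor binding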
LMP1 NFkB inh: reduces LMP1-driven NF-kappaB luciferase signal. LMP1-induced NF-kappaB luciferase reporter cells, luminescence. 350,000 tested, 0.69% active. AID 504558. inhibition, % at 12.5 µM; in the data active = inhibition above about 41%
TROY NFkB inh: inhibitors of TROY-dependent NF-kB signaling; inhibition, % at 10 µM; 360,000 tested, 0.98% active; Q293 LMP1-TROYcd NF-kB luciferase reporter, 4 h;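 active = compounds whose plate-normalised and pattern-corrected inhibition of the luciferase reporter signal at the single screening dose is 50% or more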
Numbers stand for hits; 0 = inactive; - = not tested or not shown.

SMILES | HIF act | NR2E3 ag-1 | NR2E3 ag-2 | LMP1 NFkB inh | TROY NFkB inh
CCCOC(=O)C(C)Sc1n[nH]c(=O)[nH]c1=O (configuration not stated) | 0 | 0 | 0 | 0 | 0
C=CCn1c(C)c(C(C)=O)c(N2CCN(C(c3ccccc3)c3ccccc3)CC2)nc1=S | 0 | 0 | 0 | 55 | 0
C[C@@H](OC(=O)c1[nH]cnc1C(=O)N1CCc2ccccc2C1)c1ccccc1 | - | - | 0 | 84.9 | 0
Cc1onc(-c2ccccc2)c1C(=O)Nc1cc(C(F)(F)F)ccc1N1CCOCC1 | 0 | 0 | 0 | 69 | 0
CCCCCCC[C@@H](C/C=C/CCC(=O)N(C)C/C(=C/Cl)C/C(=C\C(=O)N1CC(OC)=CC1=O)OC)OC | - | - | 0 | 0 | 0
O=C(N/N=C/c1cccc2ccccc12)c1cc(C2CC2)[nH]n1 | 0 | 0 | 0 | 53 | 0
O=[N+]([O-])c1ccc(N/N=C/c2sc(N3CCOCC3)nc2-c2ccccc2)c(S(=O)(=O)Nc2ccc(Cl)cc2)c1 | 0 | - | 0 | 55.1 | 59.2
Cc1ccc(-n2ncc(Br)c(Br)c2=O)cc1 | 0 | - | 0 | 0 | 69
NS(=O)(=O)c1ccc(NC(=S)NNC(=O)c2ccc(Br)o2)cc1 | 0 | 0 | 0 | 0 | 0
O=C(C1CN(C(=O)c2cc3ccccc3o2)c2ccccc2O1)N1CCCCC1 (configuration not stated) | - | - | 0 | 0 | 0
Cc1csc(SCC(=O)NC2CCS(=O)(=O)C2)n1 (configuration not stated) | - | - | 0 | 0 | 0
Nc1ccc(C(=O)N/N=C\c2cc(N=Nc3cccc4ccccc34)ccc2O)cc1 | 14 | 0 | 0 | 60 | 0
C=C(c1ccc(O)cc1)c1ccc(O)cc1 | 0 | 0 | 0 | 0 | 51
COc1ccc(-n2c(C)cc(C(=O)CN3C(=O)c4ccccc4C3=O)c2C)cc1 | 0 | 0 | 0 | 0 | 0
CC(C)(C)c1ccc(/C=C/C(=O)NC2=NCCS2)cc1 | 0 | 0 | 0 | 0 | 53.4
COC(=O)/C=c1\[nH]c2nnc(C)n2c1=O | 0 | 0 | 0 | 0 | 50.1
Cc1nn(C)c(-c2n[nH]c(=S)n2-c2ccccc2)c1Cl | 0 | 0 | 0 | 0 | 0
Nc1nc(-c2ccc(NC(=O)c3ccco3)cc2)cs1 | 0 | 0 | 0 | 76 | 0
CCOC(=O)[C@]12CCC=C1N(Cc1ccc3c(c1)OCO3)C(=O)[C@H](CC(=O)NCc1cccc3ccccc13)C2 | - | - | 0 | - | 0
CCN(Cc1cc(=O)n2ccsc2n1)c1cccc2ccccc12 | 0 | 0 | 0 | 0 | 64
O=C1c2ccccc2C(=O)N1CCC#Cc1ccc2cc(CCO)oc(=O)c2c1 | - | 0 | 0 | 0 | 0
O=S(=O)(NCc1cn2ccsc2n1)c1ccc(Oc2ccccc2)cc1 | 0 | 0 | 88.5 | 0 | 0
Cc1ccc(N=Nc2ccc3ccccc3c2O)cc1 | 0 | 0 | 0 | 0 | 78
COc1ccc(C(=O)c2sc(Nc3ccccc3)nc2N)cc1 | 0 | - | 0 | 0 | 0

Screening results as filed in PubChem.
